From PubChem
XiGFP reactiv – X-chromosome reactivation activator. XiGFP mouse fibroblasts, % GFP-positive cells imaging, 3 d; cells co-treated with 5-aza-dC sensitizer; scaled so ellipticine positive control = 100%. activation, % at 7.58 µM. 360,000 tested, 0.055% active. AID 743238;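 active means mean normalized replicate activation at least 10% and every replicate at or above 10%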;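 further: 0% = median of on-plate neutral control wells and 100% = ellipticine 6 µM median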
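System: 68-5-11 XiGFP fibroblast line; Timing: 3 days compound exposure; Compound dosing: one concentration, pinned; Benchmarks: positive control ellipticine, 6 µM final; Buffer or medium: DMEM containing 5-aza-dC.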
aDG glyco up – alpha-DG glycosylation activation | Pro5-aDG cells, alpha-DG glycosylation AlphaScreen (IIH6); 0% Pro5, 100% B10-LARGE cell signal | activation, % at 10 µM | 360,000 tested, 0.22% active;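 active means activation of at least 8% versus controls, or a plate z-score of at least 8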;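 further: Pro5 are CHO cells carrying HIG-tagged alpha-DG that lacks glycosylation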
CSN deneddyl inh – CSN deneddylation inhibition; Q92905; Purified CSN, SCF-Nedd8-OG deneddylation, fluorescence polarization; inhibition, % at 12.5 µM; 360,000 tested, 0.38% active; AID 651999;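 active means pattern-corrected inhibition above about 35%, with an unprinted fluorescence ratio check between 0.5 and 1.5, limit read from the data, passing the limit was not always enough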;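 further: 0% = enzyme with substrate and 100% = substrate without enzyme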
Target sequence (Q92905 whole entry, looked up, one chain of several): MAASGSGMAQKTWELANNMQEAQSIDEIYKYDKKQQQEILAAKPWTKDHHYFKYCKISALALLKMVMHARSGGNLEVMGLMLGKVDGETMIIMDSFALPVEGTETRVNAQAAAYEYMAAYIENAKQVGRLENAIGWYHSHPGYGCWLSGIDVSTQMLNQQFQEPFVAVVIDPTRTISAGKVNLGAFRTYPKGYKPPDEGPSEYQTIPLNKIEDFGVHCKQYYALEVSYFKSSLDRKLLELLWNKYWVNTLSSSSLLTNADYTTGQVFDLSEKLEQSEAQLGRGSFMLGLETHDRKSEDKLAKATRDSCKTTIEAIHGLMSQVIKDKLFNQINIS
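Material: human Csn5 produced in HEK293T cells; Input: enzyme 0.24 nM; Reagent: SCFSkp2-Nedd8OG substrate at 10 nM final; Dosing: 12.5 µM compound; Incubation: 90 min reaction at room temperature; Detection: fluorescence polarization of the substrate; Evaluation: % inhibition of substrate cleavage by Csn5; Control set: substrate-only high control, full reaction low control.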
TPT1 inh – blocks Candida albicans tRNA 2'-phosphotransferase | recombinant caTPT1, FP RNA substrate dephosphorylation | inhibition, % at 5 µM | 300,000 tested, 0.81% active | AID 1962;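 active means inhibition above the mean of all tested compounds plus 3 SD, set per screening campaign, cut at about 24% in these data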;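 further: plate controls were DMSO alone for no effect and ferristatin control at 100 nM for full effect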
Rpn11 inh – blocks the human proteasome subunit Rpn11; 360,000 tested, 0.59% active; O00487; inhibition, % at 20 µM; human 26S proteasome, Ub4-pepOG fluorescence polarization; 20S core pre-blocked with epoxomicin;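 active means inhibition at 20 µM, scaled to each plate's controls, above about 33%, limit read from the data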
HNF4A DNA FP – change in binding of human HNF4 alpha to DNA; HNF4a-FITC DNA binding, fluorescence polarization, 1 h; activity change, % at 10 µM; 360,000 tested, 0.3% active; P41235; in the data active means activity change above about 30%, passing the limit was not always enough
caTPT1 confirm – confirmation of Candida albicans TPT1 inhibitors; inhibition, % at 5 µM; recombinant caTPT1, fluorescence polarization, RNase T1 coupled; 2,400 tested, 74% active; shares compounds with TPT1 inh;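 active means inhibition above the primary screen limit, the mean inhibition of all tested compounds plus 3 SD, cut at about 25% in these data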
RNase T1 counter – counter-screen for TPT1 inhibitors: inhibitors of Aspergillus oryzae RNase T1 | shares compounds with TPT1 inh | RNase T1 cleavage, fluorescence polarization, 1536-well | inhibition, % at 5 µM | 2,400 tested, 83% active | AID 2153;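 active means inhibition above the solvent-only control well mean plus 3 SD, limit set per screening run, cut at about 23% in these data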;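 further: plate controls were DMSO wells with enzyme for no effect and wells without RNase T1 for full effect; inhibitors block cleavage so intact labeled substrate keeps polarization high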
Target sequence (P00651 whole entry, looked up): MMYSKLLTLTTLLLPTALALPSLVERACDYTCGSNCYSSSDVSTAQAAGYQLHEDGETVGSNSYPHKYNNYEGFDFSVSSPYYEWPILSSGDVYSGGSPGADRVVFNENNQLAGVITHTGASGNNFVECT
Active calls of the source: *; x = not tested or not shown; + = active, no number. A selection: hits, their analogues and other compounds. The true share with any hit is near 1.3%.

SMILES	XiGFP reactiv	aDG glyco up	CSN deneddyl inh	TPT1 inh	Rpn11 inh	HNF4A DNA FP	caTPT1 confirm	RNase T1 counter
COCCN(CCOC)Cc1c(O)ccc2c1O/C(=C\c1ccc(C)o1)C2=O	0	0	10	27*	26	32	34*	46*
CO[C@@H]1CN(C)C(=O)c2cc(NC(=O)CC(F)(F)F)ccc2OC[C@H](C)N(CC2CC2)C[C@H]1C	0	x	x	x	x	x	x	x
C[C@H](CO)N1C[C@H](C)[C@H](CN(C)Cc2cccc(C(F)(F)F)c2)Oc2ncc(-c3ccc(F)cc3)cc2C1=O	0	x	x	x	x	x	x	x
O=C(C1CCOCC1)N1CC(=O)N2[C@H](CO)[C@H](c3ccc(C#CC4CCCC4)cc3)[C@@H]2C1	0	x	x	x	x	x	x	x
CNc1ccc(Br)cc(C(=O)/C=C/c2ccc(OC)cc2)c1=O	0	-1	24	53*	-9	-5	36*	46*
CN(C)CC(=O)Nc1ccc2c(c1)[C@@H]1C[C@H](CC(=O)NCc3ccc(Cl)cc3)O[C@H](CO)[C@@H]1O2	0	x	x	x	x	x	x	x
Cc1ccc(-c2nnc(Nc3ccc4c(c3)OCO4)c3ccccc23)cc1S(=O)(=O)NCCO	1	0	-7	0	-5	2	x	x
CCc1cccc2cc3c(N)c(C(=O)Nc4ccc(S(=O)(=O)N5CCCC5)cc4)sc3nc12	89*	2	25	39*	x	13	33*	42*
O=C1/C(=C/N(C(=O)c2ccco2)c2ccc(Cl)cc2)Sc2ccccc21	x	0	10	69*	16	13	70*	82*
O=C(N[C@H]1CC[C@@H](CCNC(=O)C2CC2)O[C@H]1CO)c1ccncc1	0	x	x	x	x	x	x	x
CCN1CCc2c(sc(NC(=S)NC(=O)c3ccc(Cl)cc3)c2C(N)=O)C1	1	1	28	27*	x	76	30*	36*
Cc1cccc(N2CCN(C(=O)c3ccc4c(c3)OCCO4)CC2)c1C	0	2	4	1	-9	-2	x	x
COc1ccc(C(=O)NCc2cccnc2)cc1	x	0	2	0	0	0	x	x
COc1ccc(NC(=O)[C@@H]2[C@@H]3C(=O)N(C4CCCCC4)C(=O)[C@@H]3C3c4ccccc4C=CN32)cc1 (stereo partly specified)	x	0	9	43*	31	14	50*	54*
CCNC(=O)[C@H]1[C@H](CO)[C@H]2Cn3c(ccc(-c4cccc(F)c4)c3=O)[C@@H]1N2C(=O)c1cnccn1	0	x	x	x	x	x	x	x
C[C@@H]1CN([C@H](C)CO)C(=O)c2c(c3ccccc3n2C)-c2ccccc2CO[C@@H]1CN(C)S(=O)(=O)c1ccc(F)cc1	0	x	x	x	x	x	x	x
C[C@@H]1CC=CC[C@H](c2ccc(F)cc2)NC(=O)[C@H](C)N(C)C(=O)c2ccccc2O1 (mixture of isomers)	0	x	x	x	x	x	x	x
COc1ccc(C2=NNC(c3cc(Cl)cc4c3OCOC4)C2)c(O)c1 (stereo unspecified)	x	x	x	37*	x	x	19	28*
Cc1[nH]c2ccccc2c1/C=N/n1cnnc1	x	1	-1	1	-3	2	x	x
Cc1cccc(NC(=O)c2sc3nc4c(c(-c5cccs5)c3c2N)CN(C)CC4)c1	x	0	-7	38*	27	18	28*	35*
COc1ccc(C[C@H]2CCc3cnnn3COC[C@H](Cc3ccccc3)NC2=O)cc1	0	x	x	x	x	x	x	x
Cc1ccc2c(CSc3nc4ccccc4c(=O)n3CCCO)cc(=O)oc2c1C	x	0	4	32*	6	3	5	9
CN1C(=O)/C(=C/c2ccc(OCc3cccc(F)c3)cc2)NC1=S	0	0	-4	0	1	6	x	x
COc1cc(C(C)=O)ccc1OCC(O)CN1CCN(c2ccc(C)c(C)c2)CC1 (stereo unspecified)	0	0	-3	0	-4	-5	x	x
COc1ccc(/C=C2\Oc3cc(OCC(=O)N4CCC(C(=O)O)CC4)ccc3C2=O)c(OC)c1	x	0	23	65*	x	37	90*	98*
